15 molecules from ChEMBL document CHEMBL1122794, “[(Arylcarbonyl)oxy]propanolamines. 1. Novel beta-blockers with ultrashort duration of action” (J Med Chem, 1984) can be followed below.

The nature of data set [1]: t1/2 in canine liver. Format: ADME, Canis lupus familiaris. The conditions noted are these: dog.
The species named for data set [2] is Canis familiaris. Kind of data set: Time taken for 80% recovery at a dose of 50 microg (3-h infusion period). Type of data set: functional, organism-based. The conditions noted are these: Canis lupus familiaris.
The target in data set [3] is T1, Adrenergic receptor beta (Homo sapiens, UniProt P08588+P07550+P13945). Briefly: In vitro blocking of beta adrenergic receptor in guinea pig trachea. Type of data set: tissue-based, Cavia porcellus. The conditions noted are these: target entry is the homologue from another species.
The nature of data set [4]: T1/2 in canine blood. Type of data set: ADME, […], Canis lupus familiaris. The conditions noted are these: dog. In short, it runs like this: (§1)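 1 mL of solution containing 50 µg of compound was added to 1 mL of dog or human whole blood, or to 1 mL of 33% (w/v) canine liver homogenate. They were assayed by HPLC on a phenyl column with 60% acetonitrile/40% 0.05 M sodium phosphate (pH 6.6) and UV detection. Half-life was read graphically from concentration versus time.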

Data set [5] in a line: Stability at pH 7.4 and 37 degree Celsius (after 18 h). Format: physicochemical. The conditions noted are these: buffer. In short, it runs like this: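 Chemical stability was tested in pH 7.4 buffer at 37 °C. The percentage of parent compound remaining after 18 h of incubation was recorded.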
Data set [6] can be described thus: Time in which 1/2 of the initial amount disappeared in human blood. Format: ADME, organism-based. In short, it runs like this: as §1
The target in data set [7] is T1, Adrenergic receptor beta. Briefly: In Vitro inhibition of the beta adrenergic receptor in guinea pig atria. Type of data set: tissue-based, Cavia porcellus. The conditions noted are these: target entry is the homologue from another species.
Data set [8] can be described thus: Selectivity determined by expression 10[pA2(atria) - pA2 (trachea)] in guinea pig. Type of data set: functional, Cavia porcellus.
Data set [9] is filed under the species Canis familiaris. Briefly: Time taken for 80% recovery at a dose of 18 microg (3-h infusion period). Format: functional, organism-based. The conditions noted are these: Canis lupus familiaris.
The species named for data set [10] is Canis familiaris. Kind of data set: Time taken for 80% recovery at a dose of 59 microg (3-h infusion period). Format: functional, organism-based. The conditions noted are these: Canis lupus familiaris. In short, it runs like this: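 After the infusion ended, the time to 80% recovery of the blockade was recorded as duration of action. The listed dose is the average amount infused per minute over the 3-h period, in µg/(kg min).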

The species entered for data set [11] is Canis familiaris. Briefly: Time taken for 80% recovery at a dose of 226 microg (3-h infusion period). Format: functional, organism-based. The conditions noted are these: Canis lupus familiaris.
For data set [12], the species on record is Canis familiaris. Briefly: Time taken for 80% recovery at a dose of 123 microg (3-h infusion period). Type of data set: functional, organism-based. The conditions noted are these: Canis lupus familiaris.
Data set [13] is filed under the species Canis familiaris. Briefly: Percent inhibition of isoproterenol induced tachycardia at a dose of 1.1 microg (3-h infusion period). Format: functional, Canis lupus familiaris.
Data set [14] deals with T1, Adrenergic receptor beta. Kind of data set: In vitro beta adrenergic receptor blocking in guinea pig trachea. The conditions noted are these: target entry is the homologue from another species. Type of data set: tissue-based, Cavia porcellus.
Data set [15] is filed under the species Canis familiaris. Briefly: Time taken for 80% recovery at a dose of 1.1 microg (3-h infusion period). The conditions noted are these: Canis lupus familiaris. Type of data set: functional, organism-based.
Data set [16] is filed under the species Canis familiaris. Briefly: Time taken for 80% recovery at a dose of 3.3 microg (3-h infusion period). Format: functional, organism-based. The conditions noted are these: Canis lupus familiaris.
The species entered for data set [17] is Canis familiaris. Briefly: Percent inhibition of isoproterenol induced tachycardia at a dose of 3.3 microg (3-h infusion period). Type of data set: functional, Canis lupus familiaris.
The species entered for data set [18] is Canis familiaris. Briefly: Time taken for 80% recovery at a dose of 10 microg (3-h infusion period). The conditions noted are these: Canis lupus familiaris. Format: functional, organism-based.
The species entered for data set [19] is Canis familiaris. Kind of data set: Percent inhibition of isoproterenol induced tachycardia at a dose of 10 microg (3-h infusion period). Type of data set: functional, Canis lupus familiaris.
Data set [20] is filed under the species Canis familiaris. Kind of data set: Time taken for 80% recovery at a dose of 25 microg (3-h infusion period). Type of data set: functional, organism-based. The conditions noted are these: Canis lupus familiaris.
The species entered for data set [21] is Canis familiaris. Briefly: Time taken for 80% recovery at a dose of 28 microg (3-h infusion period). Format: functional, organism-based. The conditions noted are these: Canis lupus familiaris.
The target of data set [22] is Beta-2 adrenergic receptor (Cavia porcellus) (UniProt Q8K4Z4). Briefly: In Vitro evaluation for […] selectivity in guinea pig. The procedure, abridged:
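Selectivity index calculated as 10^[pA2(atria) − pA2(trachea)] from pA2 values measured in isolated guinea pig atria and trachea. A minus sign denotes β2 selectivity.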

Data set [23] in a line: Time in which 1/2 of the initial amount disappeared in canine liver. Format: ADME, […], Canis lupus familiaris. The conditions noted are these: dog. The procedure, abridged: as §1
A short description of data set [24]: Time in which 1/2 of the initial amount disappeared in canine blood. Type of data set: ADME, […], Canis lupus familiaris. The conditions noted are these: dog. The procedure, abridged: as §1
Data set [25] is filed under the species Canis familiaris. Briefly: Time taken for 80% recovery at a dose of 209 microg (3-h infusion period). Type of data set: functional, organism-based. The conditions noted are these: Canis lupus familiaris.
The species named for data set [26] is Canis familiaris. Briefly: Time taken for 80% recovery at a dose of 20 microg (3-h infusion period). Format: functional, organism-based. The conditions noted are these: Canis lupus familiaris.
The species entered for data set [27] is Canis familiaris. Briefly: Percent inhibition of isoproterenol induced tachycardia at a dose of 20 microg (3-h infusion period). Type of data set: functional, Canis lupus familiaris.
For data set [28], the species on record is Canis familiaris. Briefly: Percent inhibition of isoproterenol induced tachycardia at a dose of 23 microg (3-h infusion period). Type of data set: functional, Canis lupus familiaris.
For data set [29], the species on record is Canis familiaris. Kind of data set: Time taken for 80% recovery at a dose of 23 microg (3-h infusion period). Format: functional, organism-based. The conditions noted are these: Canis lupus familiaris.
The species named for data set [30] is Canis familiaris. Briefly: Time taken for 80% recovery at a dose of 121 microg (3-h infusion period) / 88 kg min (40-min infusion model). Type of data set: functional, organism-based. The conditions noted are these: Canis lupus familiaris.

Sequence of Beta-2 adrenergic receptor (Cavia porcellus) (Q8K4Z4 whole entry, looked up): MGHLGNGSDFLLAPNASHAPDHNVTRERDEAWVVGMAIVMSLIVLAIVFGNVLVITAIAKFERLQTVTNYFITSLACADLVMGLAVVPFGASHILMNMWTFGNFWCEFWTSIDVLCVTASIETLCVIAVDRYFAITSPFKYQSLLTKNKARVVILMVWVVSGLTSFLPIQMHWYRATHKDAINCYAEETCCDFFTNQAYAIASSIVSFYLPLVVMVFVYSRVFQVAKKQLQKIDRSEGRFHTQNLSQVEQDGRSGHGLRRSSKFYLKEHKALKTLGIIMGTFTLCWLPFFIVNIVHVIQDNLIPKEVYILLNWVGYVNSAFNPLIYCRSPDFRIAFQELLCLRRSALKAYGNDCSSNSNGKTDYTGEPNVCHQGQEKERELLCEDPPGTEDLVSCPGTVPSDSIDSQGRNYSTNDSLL

As a reminder, the half-life is the time in which the quantity being followed falls by half. As usually defined, the pA2 is the negative logarithm of the molar antagonist concentration that doubles the agonist concentration needed for the same response. Read a high pA2 as a more potent antagonist. In general, share remaining refers to what is left of the initial amount, in per cent. In the case of `Cc1ccccc1C(=O)OCC(O)CNC(C)C` (configuration not stated), the half-life in [1] was 147 min; in [4] it was above 180 min; in data set [6] it was above 180 min. Also, the Recovery time in the data set filed under Canis familiaris [2] is above 60 min. Besides, the pA2 on Adrenergic receptor beta [3] is reported as 7.1; at Adrenergic receptor beta [7], 6.5. The amount remaining at 18 h in [5] is 100%. For the same molecule, the Selectivity in data set [8] is -4.
For the molecule `CC(C)(C)NCC(O)COC(=O)c1ccccc1Cl` (configuration not stated), the half-life came to 72 min in data set [1], 31 min in [4] and 6 min in data set [6]. The Recovery time in the data set filed under Canis familiaris [9] is above 35 min. The same molecule displayed a fraction remaining at 18 h in [5] of 98%.
Consider `COc1ccc(CCNCC(O)COC(=O)c2ccc(F)cc2)cc1OC` (configuration not stated), for which the pA2 on Adrenergic receptor beta [3] is on record as 6.7; on Adrenergic receptor beta [7], 7. Besides, the Selectivity in data set [8] is recorded as 2. This molecule had a Recovery time in the data set filed under Canis familiaris [10] above 60 min.
Regarding `COc1ccc(CCNCC(O)COC(=O)c2ccccc2C)cc1OC` (configuration not stated), the Recovery time in the data set filed under Canis familiaris [11] is above 60 min. The figures for the pA2 at Adrenergic receptor beta [3] and at Adrenergic receptor beta [7] were 6.8 and 7, respectively. In data set [5], this molecule registered an amount remaining at 18 h of 94%. Besides, in data set [8], the Selectivity is 2.
Regarding `CC(C)NCC(O)COC(=O)c1ccc2c(c1)OCO2` (configuration not stated), in [1], the half-life was 29 min. Besides, the Recovery time in the data set filed under Canis familiaris [12] is 50 min. In addition, on Adrenergic receptor beta [7], the pA2 turned out to be 6.9.
Broadly, the Inhibition is the percentage by which the read-out fell short of the control. A high value points to strong suppression. On to `CC(C)(CNC(=O)N1CCOCC1)NCC(O)COC(=O)c1ccccc1F` (configuration not stated), for which the Inhibition in the data set listed under Canis familiaris [13] stood at 81%. In addition, the figures for the pA2 at Adrenergic receptor beta [14] and on Adrenergic receptor beta [7] were 8.2 and 8.5, respectively. For the same molecule, the Selectivity in data set [8] is 2. The Recovery time in the data set listed under Canis familiaris [15] is above 60 min.
With `CC(C)C(=O)NCC(C)(C)NCC(O)COC(=O)c1ccccc1F` (configuration not stated), in the data set listed under Canis familiaris [16], the Recovery time amounted to 22 min. For the same molecule, the results for the half-life in [1] and in [4] were 3.5 min and 20 min, respectively. The same molecule displayed an Inhibition in the data set listed under Canis familiaris [17] of 62%.
`CC(C)(CNC(=O)Cc1ccccc1)NCC(O)COC(=O)c1ccccc1F` (configuration not stated): the values for the half-life in [1] and in data set [4] were 25 min and 6 min, respectively. The same molecule displayed a Recovery time in the data set listed under Canis familiaris [18] of 19 min. For the same molecule, the pA2 at Adrenergic receptor beta [3] amounted to 8.1; on Adrenergic receptor beta [7] it was 7.4. In [8], this molecule showed a Selectivity of -5. Besides, the Inhibition in the data set filed under Canis familiaris [19] stood at 68%.
On to `CC(C)NCC(O)COC(=O)c1ccc(O)cc1` (configuration not stated), for which the pA2 at Adrenergic receptor beta [3] came to 7.2; on Adrenergic receptor beta [7], 6.8. Besides, the Recovery time in the data set listed under Canis familiaris [20] was above 45 min. Besides, the Selectivity in [8] was -2.5.
Turning to `CC(C)(C)NCC(O)COC(=O)c1ccc2c(c1)OCO2` (configuration not stated), the Recovery time in the data set filed under Canis familiaris [21] is above 60 min. The molecule further had a pA2 at Adrenergic receptor beta [7] of 6.9.
Molecule `CC(C)(C)NCC(O)COC(=O)c1ccc(C=O)cc1` (configuration not stated) gave a Selectivity in data set [22] of 1. For the same molecule, the pA2 turned out to be 6.3 on Adrenergic receptor beta [3] and 6.2 on Adrenergic receptor beta [7]. Also, the results for the half-life in [23] and in [24] were 1 min and 14 min, respectively.
Turning to `COc1ccc(C(=O)OCC(O)CNC(C)C)cc1` (configuration not stated), the values for the half-life in data set [1], in [4] and in data set [6] were 37 min, 150 min and 55 min, respectively. The results for the pA2 at Adrenergic receptor beta [3] and at Adrenergic receptor beta [7] were 6.3 and 6, respectively. In the data set filed under Canis familiaris [25], this molecule came in with a Recovery time above 60 min. The molecule further displayed a Selectivity in data set [8] of -2.
In the case of `CC(C)(C)NCC(O)COC(=O)c1ccccc1F` (configuration not stated), in the data set listed under Canis familiaris [26], the Recovery time amounted to 17 min. Besides, the half-life in [1] turned out to be 10 min; in [4], 30 min; in data set [6], 1.6 min. For the same molecule, the pA2 at Adrenergic receptor beta [3] is reported as 8; on Adrenergic receptor beta [7], 6.8. Besides, the amount remaining at 18 h in data set [5] turned out to be 98%. Further, the Selectivity in data set [8] was -16. In the data set filed under Canis familiaris [27], this molecule showed an Inhibition of 60%.
In the case of `CC(C)(C)NCC(O)COC(=O)c1ccc([N+](=O)[O-])cc1Cl` (configuration not stated), the pA2 was determined as 6.5 on Adrenergic receptor beta [3] and 6.6 on Adrenergic receptor beta [7]. In addition, in data set [8], the Selectivity came to 1. This molecule also had an Inhibition in the data set filed under Canis familiaris [28] of 85%. Also, the Recovery time in the data set filed under Canis familiaris [29] is above 60 min.
With `COc1ccc(CCNCC(O)COC(=O)c2ccccc2)cc1OC` (configuration not stated), the figures for the pA2 at Adrenergic receptor beta [3] and at Adrenergic receptor beta [7] were 6.3 and 7, respectively. Moreover, the Selectivity in [8] is 5. Also, the Recovery time in the data set listed under Canis familiaris [30] was 29 min.
